Ki, IC50 and Ratio data for eleven compounds are collected here from ChEMBL document CHEMBL1127294, “Development of a model for the delta opioid receptor pharmacophore. 1. Conformationally restricted Tyr1 replacements in the cyclic delta receptor selective tetrapeptide Tyr-c[D-Cys-Phe-D-Pen]OH (JOM-13)” (J Med Chem, 1994).

Peptide text beside a SMILES is read from it. Bounds are passed on as bounds.

The Ki is the dissociation constant of the complex between target and ligand, obtained from inhibition or displacement. The term IC50 denotes the concentration at which inhibition is half-maximal. A higher IC50 goes with a need for much substance.

Experiment [1] deals with T1, Mu-type opioid receptor (Cavia porcellus, UniProt P97266). Description: Displacement of [3H]DAMGO from mu opioid receptor of guinea pig brain membrane. Background: Displacement assays read how much labelled ligand stays bound in the presence of the test substance.
In experiment [2] the target is T1, Mu-type opioid receptor. Description: Inhibitory concentration of compound against mu opioid receptor in guinea pig ileum assay. Type of experiment: tissue-based. A digest of the protocol: (§1)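 Electrically stimulated tissue in Krebs bicarbonate, 37 °C, 95% O2/5% CO2, 0.1 Hz, supramaximal voltage. MVD used male ICR mouse vas deferens, Mg-free buffer, 0.5 g tension, 2.0 ms pulses. GPI used male Hartley guinea pig ileum myenteric plexus strips, 1 g tension, 0.4 ms pulses. Cumulative agonist doses, 3 min each. IC50 from Hill fit to mean inhibition data, 2–4 tissues.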

Experiment [3] has as its target Delta-type opioid receptor (Mus musculus, UniProt P32300). Description: Inhibitory concentration against delta opioid receptor in mouse vas deferens assay. Type of experiment: tissue-based. A digest of the protocol:
as §1

The target in experiment [4] is Opioid receptors; mu & delta (UniProt P41143+P35372). As to the kind of experiment: Ratio of IC50 against mu opioid to IC50 against delta opioid receptor. The gist of the method:
as §1

Delta-type opioid receptor, sequence (P32300 whole entry): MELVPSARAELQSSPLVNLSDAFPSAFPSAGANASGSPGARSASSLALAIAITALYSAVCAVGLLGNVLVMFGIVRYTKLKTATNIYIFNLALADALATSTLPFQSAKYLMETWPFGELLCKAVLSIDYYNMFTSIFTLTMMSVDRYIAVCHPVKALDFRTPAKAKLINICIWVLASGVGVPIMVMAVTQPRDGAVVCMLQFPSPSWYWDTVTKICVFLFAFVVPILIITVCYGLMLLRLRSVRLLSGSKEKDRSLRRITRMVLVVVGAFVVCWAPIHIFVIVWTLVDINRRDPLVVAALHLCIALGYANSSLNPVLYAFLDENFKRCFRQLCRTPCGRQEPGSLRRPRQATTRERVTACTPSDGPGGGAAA
Opioid receptors; mu & delta, sequence (P35372 whole entry, looked up): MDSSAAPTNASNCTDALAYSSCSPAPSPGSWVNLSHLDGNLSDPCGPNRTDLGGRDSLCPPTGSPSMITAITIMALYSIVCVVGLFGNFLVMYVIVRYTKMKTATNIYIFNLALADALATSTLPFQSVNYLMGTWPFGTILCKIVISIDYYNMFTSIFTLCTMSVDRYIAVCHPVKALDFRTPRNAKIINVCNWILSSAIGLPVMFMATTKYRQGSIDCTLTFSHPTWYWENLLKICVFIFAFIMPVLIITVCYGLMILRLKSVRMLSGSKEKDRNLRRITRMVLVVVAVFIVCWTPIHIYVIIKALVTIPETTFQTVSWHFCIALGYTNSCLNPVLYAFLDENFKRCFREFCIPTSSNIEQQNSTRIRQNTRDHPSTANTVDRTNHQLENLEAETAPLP
Opioid receptors; mu & delta, sequence (P41143 whole entry, looked up): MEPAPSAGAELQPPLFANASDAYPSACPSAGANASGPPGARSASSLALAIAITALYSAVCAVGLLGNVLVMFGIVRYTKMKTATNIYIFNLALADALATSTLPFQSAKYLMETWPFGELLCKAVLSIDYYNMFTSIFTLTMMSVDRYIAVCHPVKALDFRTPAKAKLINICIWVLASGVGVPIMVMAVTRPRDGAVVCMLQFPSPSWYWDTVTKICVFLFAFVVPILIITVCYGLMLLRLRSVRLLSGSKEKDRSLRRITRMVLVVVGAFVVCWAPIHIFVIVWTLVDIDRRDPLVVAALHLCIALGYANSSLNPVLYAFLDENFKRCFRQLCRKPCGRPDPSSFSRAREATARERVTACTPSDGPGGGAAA
T1 sequence (P97266 whole entry): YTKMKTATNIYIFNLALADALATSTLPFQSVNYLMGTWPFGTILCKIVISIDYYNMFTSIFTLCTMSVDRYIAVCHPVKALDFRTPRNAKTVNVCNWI

Compound `CC1(C)SSC[C@H](NC(=O)[C@@]2(N)Cc3ccc(O)cc3C2)C(=O)N[C@@H](Cc2ccccc2)C(=O)N[C@@H]1C(=O)O` registered a Ki at Mu-type opioid receptor [1] of 840 nM. For the same compound, the 50% inhibitory concentration (IC50) on Mu-type opioid receptor [2] is over 10000 nM; in experiment [3], 340 nM. For the same compound, the Ratio in experiment [4] was over 29.
As for `CC1(C)SSC[C@H](NC(=O)C2(N)Cc3ccc(O)cc3C2)C(=O)N[C@@H](Cc2ccccc2)C(=O)N[C@@H]1C(=O)O` (single isomer, unassigned), the Ki at Mu-type opioid receptor [1] is over 10000 nM.
Still for that read-out and setting: as for `CC1(C)SSC[C@H](NC(=O)[C@@](C)(N)Cc2ccc(O)cc2)C(=O)N[C@@H](Cc2ccccc2)C(=O)N[C@@H]1C(=O)O` (HELM PEPTIDE1{[C[C@](N)(Cc1ccc(O)cc1)C(=O)[*:2]].C.F.[Pen]}$PEPTIDE1,PEPTIDE1,2:R3-4:R3$$$V2.0), the figure is over 10000 nM.
For the compound `CC1(C)SSC[C@H](NC(=O)[C@]2(N)CCc3cc(O)ccc3C2)C(=O)N[C@@H](Cc2ccccc2)C(=O)N[C@@H]1C(=O)O`, the affinity at Mu-type opioid receptor [1], expressed as Ki, was 230 nM. For the same compound, the IC50 against Mu-type opioid receptor [2] is 1800 nM; in experiment [3] it was 110 nM. Further, the Ratio in experiment [4] stood at 16.
The matching figures for `CC1(C)SSC[C@H](NC(=O)[C@H]2NCC[C@H]2c2ccc(O)cc2)C(=O)N[C@@H](Cc2ccccc2)C(=O)N[C@@H]1C(=O)O`: 720 nM, 12000 nM, 75 nM and 160.
The matching figures for `CC1(C)SSC[C@H](NC(=O)C2(N)CCc3cc(O)ccc3C2)C(=O)N[C@@H](Cc2ccccc2)C(=O)N[C@@H]1C(=O)O` (single isomer, unassigned): 310 nM, 4300 nM, 340 nM and 13.
On to `CC1(C)SSC[C@H](NC(=O)C2NCC[C@@H]2c2ccc(O)cc2)C(=O)N[C@@H](Cc2ccccc2)C(=O)N[C@@H]1C(=O)O` (single isomer, unassigned), for which, at Mu-type opioid receptor [1], the Ki came to 10000 nM.
The compound `CC1(C)SSC[C@H](NC(=O)[C@@H](N)Cc2ccc(O)cc2)C(=O)N[C@@H](Cc2ccccc2)C(=O)N[C@@H]1C(=O)O` registered an IC50 in experiment [3] of 4.2 nM.
Regarding `CC1(C)SSC[C@H](NC(=O)[C@H]2NCC[C@@H]2c2ccc(O)cc2)C(=O)N[C@@H](Cc2ccccc2)C(=O)N[C@@H]1C(=O)O`, at Mu-type opioid receptor [1], the Ki amounted to 110 nM. Further, the results for the IC50 (on Mu-type opioid receptor [2]; in experiment [3]) were 770 nM and 1.6 nM, respectively. Besides, the Ratio in experiment [4] came to 480.
For `CC1(C)SSC[C@H](NC(=O)[C@@H]2Cc3ccc(O)cc3CN2)C(=O)N[C@@H](Cc2ccccc2)C(=O)N[C@@H]1C(=O)O` (HELM PEPTIDE1{[O=C([C@@H]1Cc2ccc(O)cc2CN1)[*:2]].C.F.[Pen]}$PEPTIDE1,PEPTIDE1,2:R3-4:R3$$$V2.0), the Ki at Mu-type opioid receptor [1] was over 10000 nM.
Take `CC1(C)SSC[C@H](NC(=O)C2NCC[C@H]2c2ccc(O)cc2)C(=O)N[C@@H](Cc2ccccc2)C(=O)N[C@@H]1C(=O)O` (single isomer, unassigned): the Ki on Mu-type opioid receptor [1] is 4440 nM. This counts as single-digit micromolar.
